In ChEMBL document CHEMBL3259773, “Indirubin core structure of glycogen synthase kinase-3 inhibitors as novel chemotype for intervention with 5-lipoxygenase” (J Med Chem, 2014):
The source made the active and inactive calls. No cut-off for these calls is given here.

How the values were obtained:
[1] = molecular target: T1, Polyunsaturated fatty acid 5-lipoxygenase (Homo sapiens) (UniProt P09917); experiment: Inhibition of human recombinant 5-LO assessed as product formation at 3 uM by cell-free assay relative to control; values are per cent of control
T1 sequence (whole entry): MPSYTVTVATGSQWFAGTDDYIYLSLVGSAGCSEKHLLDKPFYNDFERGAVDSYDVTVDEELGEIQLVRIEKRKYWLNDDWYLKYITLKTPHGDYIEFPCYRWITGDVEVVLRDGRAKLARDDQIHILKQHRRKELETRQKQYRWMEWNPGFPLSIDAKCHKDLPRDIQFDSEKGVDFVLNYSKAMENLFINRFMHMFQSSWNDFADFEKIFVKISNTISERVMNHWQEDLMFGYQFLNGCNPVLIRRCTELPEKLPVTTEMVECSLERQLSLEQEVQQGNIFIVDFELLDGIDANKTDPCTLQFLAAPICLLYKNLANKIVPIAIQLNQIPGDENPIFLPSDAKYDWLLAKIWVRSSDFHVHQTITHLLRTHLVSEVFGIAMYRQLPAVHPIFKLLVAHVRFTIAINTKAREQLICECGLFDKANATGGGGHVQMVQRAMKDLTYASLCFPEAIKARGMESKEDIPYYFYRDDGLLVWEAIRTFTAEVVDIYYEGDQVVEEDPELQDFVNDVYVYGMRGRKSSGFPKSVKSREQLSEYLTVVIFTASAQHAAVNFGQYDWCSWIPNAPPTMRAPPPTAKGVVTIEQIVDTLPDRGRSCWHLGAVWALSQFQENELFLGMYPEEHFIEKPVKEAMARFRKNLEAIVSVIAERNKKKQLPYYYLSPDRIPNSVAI

[2] = molecular target: T1, Polyunsaturated fatty acid 5-lipoxygenase (Homo sapiens); experiment: Inhibition of 5-LO in human neutrophils assessed as product formation at 3 uM by cell-intact assay relative to control in presence of 2.5 uM A23187 ionophore; values are per cent of control
[3] = molecular target: T2, Prostaglandin E synthase (Homo sapiens) (UniProt O14684); experiment: Inhibition of human mPGES1 from human A549 cells assessed as PGE2 at 10 uM after 15 mins by HPLC; assay type: cell-based
T2 sequence (whole entry): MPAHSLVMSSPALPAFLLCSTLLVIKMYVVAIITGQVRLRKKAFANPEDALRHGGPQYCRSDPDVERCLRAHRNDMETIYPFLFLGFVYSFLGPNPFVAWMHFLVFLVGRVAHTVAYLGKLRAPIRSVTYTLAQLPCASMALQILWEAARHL
Summary of the method: (§1)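 Enzyme (ovine COX-1) or A549 microsomal preparation (human mPGES-1) given compound or reference inhibitor 10 min before reaction start. Activity expressed as % of 0.1% DMSO vehicle control, read-outs 12-HHT (COX-1) and PGE2 (mPGES-1). Means ± SE, n = 3.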

[4] = molecular target: T3, Prostaglandin G/H synthase 1 (Ovis aries) (UniProt P05979); experiment: Inhibition of ovine COX1 using arachidonic acid at 10 uM after 5 mins by HPLC analysis
T3 sequence (whole entry): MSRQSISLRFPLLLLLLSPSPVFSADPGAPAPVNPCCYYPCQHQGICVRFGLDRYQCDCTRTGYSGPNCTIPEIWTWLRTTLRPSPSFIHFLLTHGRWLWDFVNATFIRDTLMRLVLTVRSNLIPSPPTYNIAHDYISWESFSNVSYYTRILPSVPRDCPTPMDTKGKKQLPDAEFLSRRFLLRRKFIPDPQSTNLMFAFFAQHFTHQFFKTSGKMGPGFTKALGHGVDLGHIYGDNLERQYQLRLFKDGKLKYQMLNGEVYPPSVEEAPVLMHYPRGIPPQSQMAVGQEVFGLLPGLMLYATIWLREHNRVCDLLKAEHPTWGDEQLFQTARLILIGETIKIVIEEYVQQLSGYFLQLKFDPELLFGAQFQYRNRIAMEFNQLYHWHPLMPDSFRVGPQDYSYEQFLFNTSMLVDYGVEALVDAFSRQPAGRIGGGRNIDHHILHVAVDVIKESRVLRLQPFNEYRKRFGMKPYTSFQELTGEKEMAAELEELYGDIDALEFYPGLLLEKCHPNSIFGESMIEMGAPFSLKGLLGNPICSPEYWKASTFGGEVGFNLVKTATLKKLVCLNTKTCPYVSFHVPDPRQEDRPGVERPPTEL
Summary of the method: as §1

[5] = Inhibition of pig brain GSK3 using YRRAAVPPSPSLSRHSSPHQSpEDEEE substrate by cell-free assay; set-up: species or system Sus scrofa
[6] = molecular target: T4, Polyunsaturated fatty acid 5-lipoxygenase (Homo sapiens, UniProt P09917); experiment: Inhibition of human recombinant 5-LO assessed as product formation by cell-free assay relative to control
T4 sequence (P09917 whole entry): T1 sequence (whole entry)
Summary of the method: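 Partially purified human recombinant 5-LO (ATP-agarose eluate, 0.5–2 μg) in PBS-EDTA with 1 mM ATP. Preincubated with vehicle or compound 10 min at 4 °C, prewarmed 30 s at 37 °C, then started with 2 mM CaCl2 and 20 μM AA. Products analysed by HPLC. Means ± SE, n = 3 or 4; IC50 by sigmoidal variable-slope fit.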

[7] = molecular target: T4, Polyunsaturated fatty acid 5-lipoxygenase; experiment: Inhibition of 5-LO in human neutrophils assessed as product formation by cell-intact assay relative to control in presence of 20 uM A23187/AA ionophore
Summary of the method: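 Intact human neutrophils, 5 × 10^6 cells/mL, stimulated with 2.5 μM A23187 plus 20 μM exogenous AA. 5-LO products quantified by HPLC or UPLC–MS/MS relative to vehicle control. IC50 from sigmoidal variable-slope fit, means ± SE, n = 3.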

[8] = molecular target: T4, Polyunsaturated fatty acid 5-lipoxygenase; experiment: Inhibition of 5-LO in human neutrophils assessed as product formation by cell-intact assay relative to control in presence of 2.5 uM A23187 ionophore
Summary of the method: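 Intact human neutrophils, 5 × 10^6 cells/mL, stimulated with 2.5 μM A23187. 5-LO products analysed by HPLC or UPLC–MS/MS and expressed relative to DMSO vehicle control. Means ± SE, n = 3 or 4; IC50 from sigmoidal variable-slope fit.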

[9] = system: SH-SY5Y; experiment: Anticancer activity against human SH-SY5Y cells assessed as reduction in cell viability; assay type: functional, cell-based
[10] = molecular target: T1, Polyunsaturated fatty acid 5-lipoxygenase (Homo sapiens); experiment: Binding affinity to human recombinant 5-LO ATP-bindng site using ATP-agaarose column in S40 fraction of Escherichia coli
Summary of the method: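 E. coli S40 fraction (40,000 × g supernatant) bound to ATP-agarose for 10 min at 4 °C. Pellets washed 3× with PBS-1 mM EDTA, then exposed to vehicle (0.1% DMSO) or compound for 30 min at 4 °C. Eluates and pellet-bound 5-LO resolved by SDS-PAGE and Western blot. Representative of three experiments.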

Compound `CN(CCO/N=C1/C(=C2/C(=O)Nc3cc(Br)ccc32)Nc2ccccc21)CC(O)CO` (configuration not stated) has a residual activity [1] of 71.5% and a residual activity [2] of 87%.

With `CC(C)c1ccc2c(c1)c(SC(C)(C)C)c(CC(C)(C)C(=O)O)n2Cc1ccc(Cl)cc1` the inhibition [3] was “Active”.

For `O=C1Nc2c(Br)cccc2/C1=C1/Nc2ccc(/C=N/O)cc2C1=O`, the residual activity [1] was 80% and the residual activity [2] was 95.1%.

Compound `O=C1Nc2cc(Br)ccc2/C1=C1/Nc2ccccc2/C1=N\OCCO` has a residual activity [1] of 88.3% and a residual activity [2] of 81.5%.

`O=C1Nc2cc(Br)ccc2/C1=C1/Nc2ccccc2/C1=N\OCCN1CCNCC1` gave a residual activity [1] of 76.2% and a residual activity [2] of 64.7%.

In the case of `COc1ccc2c(c1)c(CC(=O)O)c(C)n2C(=O)c1ccc(Cl)cc1`, the inhibition [4] is reported as “Active”.

For `O=Nc1c(-c2c(O)[nH]c3ccccc23)[nH]c2ccccc12` [INDIRUBIN-3-MONOXIME], the IC50 [5] was 0.022 µM, the IC50 [6] was 15 µM and the IC50 [7] was 8.2 µM. The IC50 [8] was 11.1 µM, the residual activity [1] was 78.4% and the residual activity [2] was 92.2%.

Compound `O=C1Nc2c(Br)cccc2/C1=C1/Nc2ccccc2/C1=N\O` has an EC50 [9] of 8 µM, an IC50 [6] of 5.8 µM and an IC50 [7] of 3.6 µM. The IC50 [8] was 1.7 µM, the residual activity [1] was 68.9% and the residual activity [2] was 43%.

In the case of `O=C1Nc2cc(Br)ccc2/C1=C1/Nc2ccccc2/C1=N\OCCN1CCN(CCO)CC1`, the residual activity [1] is reported as 89.3% and the residual activity [2] is reported as 119%.

`CO/N=C1/C(=C2/C(=O)Nc3c(Br)cccc32)Nc2ccccc21` gave a residual activity [1] of 82.9% and a residual activity [2] of 120%.

Compound `O=C1Nc2c(Cl)cccc2/C1=C1/Nc2ccccc2/C1=N\O` has an IC50 [6] of 4.9 µM, an IC50 [7] of 3.1 µM and an IC50 [8] of 4.9 µM. The residual activity [1] was 65.8% and the residual activity [2] was 67.4%.

For `O=C1Nc2c(F)cccc2/C1=C1/Nc2ccccc2/C1=N\O`, the IC50 [6] was 3.7 µM, the IC50 [7] was 3.3 µM and the IC50 [8] was 5 µM. For the same compound, the residual activity [1] was 58.1% and the residual activity [2] was 50.4%.

For `O=C1Nc2ccc(Br)cc2/C1=C1/Nc2ccccc2/C1=N\O` [INDIRUBIN 2], the IC50 [6] was 5.6 µM, the IC50 [7] was 3.3 µM and the IC50 [8] was 2.6 µM. The residual activity [1] was 62.3% and the residual activity [2] was 51.1%.

Work on `O=C1Nc2cc(Br)ccc2/C1=C1/Nc2ccccc2/C1=N\OCC(O)CO` (configuration not stated) yielded a residual activity [1] of 58% and a residual activity [2] of 77.7%.

`O=C1Nc2c(cccc2C(F)(F)F)/C1=C1/Nc2ccccc2/C1=N\O` gave a residual activity [1] of 68% and a residual activity [2] of 92.6%.

`O=C1Nc2c(Br)cccc2/C1=C1/Nc2cc(C(=O)O)ccc2/C1=N\O` gave a residual activity [1] of 77.1% and a residual activity [2] of 123%.

`O=C1Nc2c(Br)cccc2/C1=C1/Nc2ccccc2C1=O` gave a residual activity [1] of 85.4% and a residual activity [2] of 110%.

For `COC(=O)c1ccc2c(c1)C(=N\O)/C(=C1/C(=O)Nc3c(Br)cccc31)N2`, the residual activity [1] was 72.8% and the residual activity [2] was 99.1%.

In the case of `CN1C(=O)/C(=C2\Nc3ccccc3\C2=N/O)c2cccc(Br)c21`, the Activity [10] is reported as “inactive”, the residual activity [1] is reported as 97.7% and the residual activity [2] is reported as 122%.

Compound `O=Nc1c(-c2c(O)[nH]c3ccccc23)[nH]c2cc(Br)ccc12` has a residual activity [1] of 43.9% and a residual activity [2] of 111%.

Compound `CN1CCN(CCO/N=C2/C(=C3/C(=O)Nc4cc(Br)ccc43)Nc3ccccc32)CC1` has a residual activity [1] of 82.1% and a residual activity [2] of 91.1%.

In the case of `O=C1Nc2cc(Br)ccc2/C1=C1/Nc2ccccc2/C1=N\OCCN1CCOCC1`, the residual activity [1] is reported as 60.3% and the residual activity [2] is reported as 62.7%.

For `CC(=O)O/N=C1/C(=C2/C(=O)Nc3c(Br)cccc32)Nc2ccccc21`, the residual activity [1] was 79.2% and the residual activity [2] was 112%.

`O=C1Nc2cc(Br)ccc2/C1=C1/Nc2ccccc2/C1=N\OCCN1CCCC1` gave a residual activity [1] of 75.1% and a residual activity [2] of 127%.

For `CC(c1cc2ccccc2s1)N(O)C(N)=O` (configuration not stated), the residual activity [2] was 37.9%.

`O=C1Nc2c(Br)cccc2/C1=C1/Nc2cc(C(=O)O)ccc2C1=O` showed a residual activity [1] of 80% and a residual activity [2] of 105%.
